Only some compounds are listed: those with a hit (about 1.9% of all), similar ones and a draw of the others.
CHRM4 agonist – CHRM4 agonism in calcium assay. 0.14% of 360,000 active. activation, % at 3 µM. P08173. CHO-K1 hM4/Gqi5, Fluo-8 calcium fluorescence; vehicle 0%, full acetylcholine response 100%. AID 624127;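 active = activation above the run mean over all test wells plus 3 SD, cut at about 32% in these data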;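 note: peak over basal fluorescence ratio per well then scaled between controls; 0% = DMSO wells and 100% = acetylcholine at EC100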
CHRM5 agonist – agonists of human muscarinic M5 receptor (CHRM5) | P08912 | CHO-K1 hM5 cells, Fluo-8 calcium fluorescence; 0% DMSO wells, 100% maximal acetylcholine response | 0.19% of 360,000 active | activation, % at 3 µM | AID 624037;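 active = activation above the run's mean over test compounds plus 3 SD, cut at about 23% in these data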;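 note: signal is peak over basal fluorescence ratio across the kinetic read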
Target sequence (P08912 whole entry, looked up): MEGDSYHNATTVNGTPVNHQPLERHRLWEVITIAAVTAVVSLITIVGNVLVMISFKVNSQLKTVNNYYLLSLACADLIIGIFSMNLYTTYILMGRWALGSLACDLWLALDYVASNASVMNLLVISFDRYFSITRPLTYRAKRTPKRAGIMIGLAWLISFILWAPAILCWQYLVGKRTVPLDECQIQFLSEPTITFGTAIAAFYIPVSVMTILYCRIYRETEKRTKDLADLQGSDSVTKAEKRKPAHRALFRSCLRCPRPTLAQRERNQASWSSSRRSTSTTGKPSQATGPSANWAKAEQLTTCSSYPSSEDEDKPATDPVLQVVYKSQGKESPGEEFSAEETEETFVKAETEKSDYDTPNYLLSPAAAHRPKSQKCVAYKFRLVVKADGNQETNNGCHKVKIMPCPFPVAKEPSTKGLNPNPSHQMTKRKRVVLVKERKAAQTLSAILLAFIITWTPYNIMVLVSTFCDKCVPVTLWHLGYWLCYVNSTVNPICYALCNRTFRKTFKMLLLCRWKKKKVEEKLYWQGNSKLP
M4 antag – antagonists of human muscarinic M4 receptor (CHRM4); CHO-hM4 cells, ACh EC80, Fluo-8 calcium fluorescence; 0.73% of 360,000 active; P08173; AID 624125; inhibition, % at 3 µM;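 active = inhibition above its plate's cutoff, the mean inhibition of sample wells plus 3 SD, cut at about 27% in these data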;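 note: 0% = acetylcholine EC80 with DMSO and 100% = DMSO without agonist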
M5 PAM – CHRM5 positive allosteric modulation | P08912 | CHO-K1 hM5, Fluo-8 calcium, ACh EC20 PAM; 0% = ACh EC20, 100% = ACh EC100 | activation, % at 3 µM | 0.3% of 360,000 active;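 active = activation above the run cutoff, the mean activation of all test compounds plus 3 SD, cut at about 18% in these data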
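system = human M5 receptor in CHO-K1 cells | reagent = EC20 acetylcholine as agonist stimulus | compound dosing = single-point, 3 µM nominal | incubation = Fluo-8 loading 80 min at 37 °C plus 30 min room temperature | detection = Fluo-8 calcium dye fluorescence, kinetic read | benchmarks = low control EC20 acetylcholine (0%), high control EC100 acetylcholine (100%)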
CHRM4 PAM – potentiates acetylcholine response at human M4 receptor. activation, % at 3 µM. AID 624126. 0.4% of 360,000 active. P08173. CHO-K1 hM4/Gqi5, Fluo-8 calcium fluorescence, ACh EC20; 0% = ACh EC20, 100% = maximal ACh;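 active = activation above its plate's cutoff, the mean activation of sample wells plus 3 SD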
CHRM5 antagonist – blocks acetylcholine activation of human M5 receptor | CHO-hM5 cells, Fluo-8 calcium fluorescence, ACh EC80 | AID 624040 | inhibition, % at 3 µM | P08912 | 0.59% of 360,000 active;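 active = inhibition above a per-plate cutoff, the mean of that plate's test compounds plus 3 SD, cut at about 27% in these data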;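 note: 0% = acetylcholine EC80 with DMSO and 100% = DMSO without agonist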
Starred values were filed as active, the others as inactive.

SMILES | CHRM4 agonist | CHRM5 agonist | M4 antag | M5 PAM | CHRM4 PAM | CHRM5 antagonist
Cc1nccc(-c2sc(-c3cccs3)nc2C)n1 | 4 | 0 | 21 | 10 | 69* | -4
Cc1ccc(Cl)cc1NC(=S)NCCCSC1CCCCC1 | 6 | -2 | 10 | -19 | -18 | 19
CCCN1C2=C(C(=O)CC(C)(C)C2)C(c2ccc(F)cc2)C2=C1c1ccccc1C2=O (stereo unspecified) | -1 | 0 | -4 | 11 | 30* | -4
c1ccc(OCCOCCN2CCN(C(c3ccccc3)c3ccccc3)CC2)cc1 | 1 | -8 | 86* | -22 | -44 | 52*
O=C1C2C3C=CC(CO)(O3)C2C(=O)N1c1ccccc1-c1ccccc1 (stereo unspecified) | 8 | 14 | 27* | 14 | -7 | -7
CC1CCCCN1S(=O)(=O)c1ccc([N+](=O)[O-])cc1 (stereo unspecified) | 0 | -24 | 29* | -10 | -14 | 11
Cc1oc(-c2ccc(Cl)cc2)nc1CS(=O)CC(=O)NCc1ccccc1 (stereo unspecified) | 2 | -4 | -2 | 0 | 21* | 8
CCCc1ncc(C(O)(c2ccccc2)c2ccc(C)cc2)n1C (stereo unspecified) | 3 | -9 | 50* | -19 | -19 | 73*
Cn1c(=O)c2c(SCC(=O)N3CCOCC3)nc(-c3ccccc3Cl)nc2n(C)c1=O | 2 | 1 | 1 | 0 | 2 | 1
CC(c1nccs1)N(C)C(=O)c1ccc(OC2CCN(CCc3ccccc3)CC2)cc1 (stereo unspecified) | 2 | -9 | 31* | -14 | -16 | 36*
CC(C)N(C(=O)[C@H]1C[C@H](CC(=O)NCCCn2ccnc2)C(=O)N2CCc3c([nH]c4cc(CCC(=O)N(C)C)ccc34)[C@]12C)C(C)C | 0 | 0 | 0 | -1 | -2 | -1
CCCCc1nc2sc3c(=O)n(N)cnc3c2c2c1CCCC2 | 1 | -3 | 2 | 6 | -6 | -6
CC(NC(=O)/C=C/c1ccccc1[N+](=O)[O-])C1CC2CCC1C2 (stereo unspecified) | 3 | -4 | 4 | -1 | 1 | -3
CC1CCC(C(C)C)C(OC(=O)C[n+]2cccc(C(N)=O)c2)C1 (stereo unspecified) | 0 | -13 | -11 | -8 | 11 | 4
CCN1CCCC(OC(=O)C(c2ccccc2)c2ccccc2)C1 (stereo unspecified) | 1 | -1 | 32* | -18 | -17 | 57*
Cc1ccc(Cn2nnc(C(=O)Nc3cccc(C)c3C)c2N)cc1 | 53* | 38* | 21 | -4 | -20 | 14
O=C(Nc1cccc(Cl)c1)Nc1cc(S(=O)(=O)N2CCCCC2)ccc1Cl | 10 | 4 | 16 | -18 | -15 | 29*
CCC1CCCCN1CCCNS(=O)(=O)c1ccc2c(c1)oc(=O)n2C (stereo unspecified) | 0 | -3 | -1 | -3 | -5 | 14
O=C(COc1ccc(F)cc1Cl)NC1CCCCCC1 | 1 | -2 | 6 | -5 | -2 | 9
CCN1/C(=C/c2ccc3cc(C)ccc3[n+]2CC)Sc2cc(C)ccc21 | 11 | 8 | 17 | -22 | -17 | 42*
COc1ccc(N(CC(=O)N/N=C/c2ccc(C(=O)O)cc2)S(=O)(=O)c2ccc(NC(C)=O)cc2)cc1 | 0 | -2 | -8 | -2 | 22* | 8
CCCC(C)c1nnc(NC(=O)C2CCCO2)s1 (stereo unspecified) | 0 | -7 | 30* | -12 | -13 | 5
COc1ccc(-c2csc(C(O)c3ccc(F)c(F)c3)n2)cc1 (stereo unspecified) | 33* | 4 | 3 | -11 | -7 | 14
O=C(CN1C(=O)NC2(CCCC2)C1=O)NNC(=O)c1ccc(Br)cc1 | 1 | 4 | -16 | 0 | 25* | 0
Cn1nccc1C(=O)N1CCCC(Nc2ccc(F)cc2)C1 (stereo unspecified) | 1 | -2 | -6 | 2 | 5 | 5
SMILES | CHRM4 agonist | CHRM5 agonist | M4 antag | M5 PAM | CHRM4 PAM | CHRM5 antagonist
CC(C)OC(=O)c1cc(C(=O)c2cc(F)ccc2O)coc1=N | 0 | 13 | 6 | 13 | 16 | -6
Cc1cccn2c(=O)c(/C=C(\C#N)C(=O)NCc3ccco3)c(N3CCCC(C)C3)nc12 (stereo unspecified) | 0 | 0 | 13 | -5 | 3 | 7
CCC1CCCCN1S(=O)(=O)c1ccc(S(=O)(=O)N(Cc2ccccn2)CC2CCCO2)cc1 (stereo unspecified) | 6 | -3 | 6 | -5 | -16 | 4
O=C1C(=O)N(CCN2CCOCC2)C(c2ccncc2)/C1=C(/O)c1ccc2c(c1)OCO2 (stereo unspecified) | 1 | 1 | 6 | 0 | 4 | -4
O=C(Nc1ccc2c(c1)OCO2)C1Cc2c(-c3ccc(Cl)cc3)ccnc2O1 (stereo unspecified) | 3 | 0 | -22 | -1 | 3 | -4
O=C(C1CC1)n1cc(C(=S)N2CCOCC2)c2ccccc21 | 4 | -4 | 1 | 13 | 21* | -8
CN(C)CCNc1nc(-c2ccccc2CO)c2sccc2n1 | 1 | -4 | 21 | -20 | -10 | 37*
CCN(C)C1CN(Cc2cn(CCCOC)nn2)S(=O)(=O)C1 (stereo unspecified) | 0 | 2 | -1 | 3 | 2 | 1
COCCNC(=O)C1(C)CCN(C(=O)Cc2ccc(OC)c(OC)c2)C1 (stereo unspecified) | 0 | 1 | -18 | -2 | 3 | -5
COC(=O)C1C2C=CC3(CN(Cc4cccs4)C(=O)C13)O2 (stereo unspecified) | 1 | 2 | 5 | 21* | 14 | -12
O=[N+]([O-])c1cc(S(=O)(=O)NCCN2CCOCC2)ccc1Sc1nnnn1-c1ccccc1 | 3 | -5 | 49* | -8 | -16 | -1
COc1cc(/C=C/C(=O)/C=C(O)/C=C/c2ccc(O)c(OC)c2)ccc1O | 44* | 39* | 32* | -18 | -12 | 37*
CC(=O)c1cccc(NC(=O)NCCc2ccc(Cl)cc2)c1 | 9 | 1 | 0 | -2 | 16* | 12
C[C@@]12C(=O)Nc3cc(Cl)ccc3C(=O)N1[C@H]1c3ccccc3OC[C@@H]1[C@@H]2c1ccccc1 | 3 | -2 | 33* | -15 | -17 | 9
N#Cc1ccc(S(=O)(=O)N2CCN(Cc3cccs3)CC2)cc1 | 3 | 2 | 3 | -19 | -1 | 10
COc1ccc(CCNC(=O)CCCCC(=O)NCCc2ccc(OC)cc2)cc1 | 0 | -3 | 0 | -2 | -1 | 16

High-throughput results (PubChem BioAssay)
